Structures are written as SMILES. Activity calls are given as the source filed them. The rule behind the calls is not given here. Some results are limits rather than exact numbers.

The subject of one data set is HCC1954. As to the kind of experiment: Antiproliferative activity against human HER2-positive HCC1954 cells assessed as change in cell proliferation by MTT assay. Format: functional, cell-based. The method, boiled down: (§1)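 Cells seeded at 1.5 x 10^4/well and incubated overnight; sub-confluent cells treated at 37 °C for 24, 48 or 72 h. MTT added (final 1 mg/mL), 3 h at 37°C in the dark, formazan dissolved in DMSO, read at 590 nm. Expressed as % of vehicle; mean ± SEM of three experiments, each at least in quintuplicate.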

In data set [1] the test system is BT-549. As to the kind of experiment: Antiinflammatory activity in human BT-549 cells assessed as decrease in TNF-alpha level at 10 uM incubated for 48 hrs by ELISA method relative to control. Details: scale not given: the % may be the effect or the level left. Format: functional. Put shortly:
(§2)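 BT549 cells seeded at 1.5 x 10^4/well and treated after 24 h with vehicle or compound at 37 °C for 48 h. TNF-α and IL-6 in supernatant measured by ELISA at 450 nm against a recombinant cytokine standard curve (0-1000 pg/mL). Expressed as % of vehicle. Three independent experiments, each in triplicate.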
A general note: In an ELISA, binding on a coated surface is turned into a signal by an enzyme label.

Data set [2] concerns BT-549. The data set is described as follows: Antiproliferative activity against human BT-549 cells transfected with CNR2 siRNA assessed as inhibition of cell proliferation at 10 uM incubated after 24 hrs by MTT assay. Format: functional, cell-based. The method, boiled down:
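BT549 cells transfected with 50 nM CNR2 siRNA or scramble control by lipofection. After 24 h, treated with vehicle or 10 µM compound for a further 24 h. Viability by MTT (1 mg/mL, 3 h, 37°C, 590 nm).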
Background: Tetrazolium dyes change colour on reduction, which living cells bring about.

The target in data set [3] is T1, Cannabinoid receptor 2 (Homo sapiens, UniProt P34972). The data set is described as follows: Agonist activity at human recombinant Cannabinoid receptor 2 by GTPgammaS binding assay. Format: functional. To be noted: read-out: EC50. The method, boiled down:
(§3)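 [35S]GTPγS filtration assay. Membranes (5 µg CB2 or 10 µg/well CB1), permeabilized with equal mass of saponin, preincubated 20 min at room temperature with compound (0-100 μM) in 20 mM HEPES, 100 mM NaCl, 10 mM MgCl2, 10 µM GDP, pH 7.4. Then 0.3 nM [35S]GTPγS for 30 min at 37 °C. Quintuplicate, ≥3 experiments. pEC50 from non-linear fit.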
In general terms: GTPγS resists hydrolysis and so accumulates on activated G proteins.

The subject of data set [4] is BT-549. The data set is described as follows: Inhibition of colony formation in human BT-549 cells assessed as decrease in number of colonies at 10 uM incubated for 14 days by inverted phase contrast microscope relative to control. Also noted: scale not given: the % may be the effect or the level left. The settings on record: time 14 day. Format: functional. Put shortly:
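BT549 seeded at 1 x 10^3 cells/well and grown at 37 °C for at least 14 days with vehicle or compound. Colonies fixed and stained with 6% glutaraldehyde/0.5% crystal violet for 30 min, then counted by inverted phase-contrast microscopy (10x). Expressed as % of vehicle. Three independent experiments, each at least in triplicate.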

The target in data set [5] is T1, Cannabinoid receptor 2. The data set is described as follows: Displacement of [3H]CP55,940 from human CB2 receptor expressed in CHO cells membrane assessed as residual activity at 0.1 uM by scintillation counting analysis relative to control. Format: cell membranes. The method, boiled down:
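Membranes (2.5 µg) from CHO cells stably expressing human CB2, in 50 mM Tris-HCl, 5 mM MgCl2, 1 mM CaCl2, 2 mg/mL BSA, pH 7.4. Incubated 30 min at 37 °C with 0.8 nM [3H]CP55,940 and 0.1 µM compound (final). Nonspecific binding with 1 µM unlabelled CP55,940. Filtered on PEI-soaked GF/B filters, scintillation counted. Quintuplicate, ≥3 experiments.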

Data set [6] concerns the target T1, Cannabinoid receptor 2. As to the kind of experiment: Agonist activity at human Cannabinoid receptor 2 in BT-549 cells assessed as downregulation in ERK1/2 phosphorylation level at 10 uM by westernblot analysis. To be noted: filed as agonist, time 5-60 min, TDE = time-dependent effect. Format: functional, cell-based. The method, boiled down:
(§4)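 BT549 cells, untransfected or transfected with scramble oligo or CNR2 siRNA, incubated at 37°C with or without 10 μM compound for the indicated periods. Phospho-ERK1/2 measured by Western blot on whole lysates (20-40 µg/lane, SDS-PAGE, PVDF, enhanced chemiluminescence). Values compared with relative vehicle-treated cells.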

Data set [7] has as its system BT-549. As to the kind of experiment: Antiproliferative activity against human BT-549 cells assessed as inhibition in cell proliferation incubated after 72 hrs by MTT assay. Format: functional, cell-based. The settings on record: dose 0.1-10 µM. The method, boiled down:
as §1

Data set [8] has as its system BT-549. As to the kind of experiment: Antiproliferative activity against human BT-549 cells assessed as inhibition in cell proliferation at 1 to 10 uM incubated after 24 hrs by MTT assay. Format: functional, cell-based. To be noted: dose 1-10 µM. Put shortly: as §1
The target in data set [9] is T1, Cannabinoid receptor 2. As to the kind of experiment: Agonist activity at human Cannabinoid receptor 2 in BT-549 cells assessed as change in ERK1/2 phosphorylation level at 10 uM and observed after 10 min by westernblot analysis. Format: functional, cell-based. The method, boiled down: as §4
The target of data set [10] is T1, Cannabinoid receptor 2. As to the kind of experiment: Agonist activity at human Cannabinoid receptor 2 in BT-549 cells transfected with CNR2 siRNA assessed as downregulation in ERK1/2 phosphorylation level at 10 uM and observed after 5 mins by Western blot analysis relative to control. Format: functional, cell-based. The method, boiled down:
as §4

The subject of another data set is MCF-10A. As to the kind of experiment: Cytotoxicity activity against human MCF-10A cells assessed as change in cell proliferation by MTT assay. Format: toxicity, cell-based. The method, boiled down: as §1
The subject of data set [11] is BT-549. The data set is described as follows: Antiinflammatory activity in human BT-549 cells transfected with CNR2 siRNA assessed as decrease in TNF-alpha level at 10 uM incubated for 48 hrs by ELISA method. Format: functional, cell-based. Put shortly:
(§5)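 BT549 cells seeded at 1.5 x 10^4 cells/well, transfected with 50 nM CNR2 siRNA or scramble oligo, then treated with vehicle or 10 μM compound at 37 °C for 48 h. TNF-α and IL-6 in supernatant measured by ELISA at 450 nm. Expressed as % of vehicle; mean ± SEM of three experiments in triplicate.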

Another data set deals with Cannabinoid receptor 1 (Homo sapiens, UniProt P21554). The data set is described as follows: Agonist activity at human recombinant Cannabinoid receptor 1 by GTPgammaS binding assay. Format: functional. The method, boiled down: as §3
The subject of the next data set is MDA-MB-231. As to the kind of experiment: Antiproliferative activity against human triple negative MDA-MB-231 cells assessed as change in cell proliferation by MTT assay. Format: functional, cell-based. The method, boiled down:
as §1

Data set [12] deals with BT-549. As to the kind of experiment: Antiinflammatory activity in human BT-549 cells transfected with CNR2 siRNA assessed as decrease in IL-6 level at 10 uM incubated for 48 hrs by ELISA method. Format: functional, cell-based. The method, boiled down:
as §5

Data set [13] addresses T1, Cannabinoid receptor 2. The data set is described as follows: Agonist activity at human Cannabinoid receptor 2 in BT-549 cells assessed as downregulation in ERK1/2 phosphorylation level at 10 uM and observed within 5 min by Western blot analysis relative to control. Format: functional, cell-based. The method, boiled down:
as §4

The subject of data set [14] is BT-549. As to the kind of experiment: Antiinflammatory activity in human BT-549 cells assessed as decrease in IL-6 level at 10 uM incubated for 48 hrs by ELISA method relative to control. Format: functional. Details: scale not given: the % may be the effect or the level left. The method, boiled down: as §2

T1 sequence (P34972 whole entry): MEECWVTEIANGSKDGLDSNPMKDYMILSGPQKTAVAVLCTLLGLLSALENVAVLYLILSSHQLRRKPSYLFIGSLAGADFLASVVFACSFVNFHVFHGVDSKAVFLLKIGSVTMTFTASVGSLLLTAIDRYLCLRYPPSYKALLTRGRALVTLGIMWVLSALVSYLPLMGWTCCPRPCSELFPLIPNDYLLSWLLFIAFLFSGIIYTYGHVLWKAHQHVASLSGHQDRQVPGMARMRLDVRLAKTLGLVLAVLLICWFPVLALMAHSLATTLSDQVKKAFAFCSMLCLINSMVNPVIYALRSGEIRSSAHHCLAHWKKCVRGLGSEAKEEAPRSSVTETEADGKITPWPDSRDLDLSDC
Sequence of Cannabinoid receptor 1 (P21554 whole entry): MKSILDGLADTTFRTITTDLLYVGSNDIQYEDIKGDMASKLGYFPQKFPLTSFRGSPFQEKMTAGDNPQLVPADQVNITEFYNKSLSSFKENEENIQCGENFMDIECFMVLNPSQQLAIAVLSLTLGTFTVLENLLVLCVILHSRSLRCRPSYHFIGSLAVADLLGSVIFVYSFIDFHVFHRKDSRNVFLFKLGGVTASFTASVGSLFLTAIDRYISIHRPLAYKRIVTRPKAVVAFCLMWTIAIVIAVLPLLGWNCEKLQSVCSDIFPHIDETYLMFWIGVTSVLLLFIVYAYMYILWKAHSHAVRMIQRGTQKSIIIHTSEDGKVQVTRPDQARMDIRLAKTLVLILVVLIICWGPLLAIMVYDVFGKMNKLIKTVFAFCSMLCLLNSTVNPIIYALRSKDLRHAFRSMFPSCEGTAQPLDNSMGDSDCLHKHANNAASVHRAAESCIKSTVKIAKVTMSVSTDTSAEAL

Turning to `O=C1c2ccc(OS(=O)(=O)c3cccs3)cc2OC2(CCCCC2)N1Cc1ccccc1`, the outcome with HCC1954 and with MDA-MB-231 was Active. Also, the Activity entry with BT-549 [1] is “<=50%”; in the data set with BT-549 [4], 75.4%; at Cannabinoid receptor 2 [5], < 80%; at Cannabinoid receptor 2 [6] it was “Tde”; with MCF-10A it was “Non-Toxic”; at Cannabinoid receptor 2 [13], 30%. Further, in the data set on BT-549 [14], the Activity result was “<=70%”. The outcome with BT-549 [2], on Cannabinoid receptor 2 [9], on Cannabinoid receptor 2 [10], in the data set with BT-549 [11] and in the data set with BT-549 [12] was inactive. In addition, the values for the EC50 at Cannabinoid receptor 2 [3], on Cannabinoid receptor 1 (read-out: EC50) and on Cannabinoid receptor 1 (read-out: pEC50 (converted)) were 0.11 µM, > 10 µM and > 10 µM, respectively. Also, the inhibition result in the data set with BT-549 [7] was “Dose-Dependent Effect”. Besides, the inhibition result in the data set on BT-549 [8] is “Active”.
